Calls of active or inactive are those of the source. The rule behind the calls is not given here.
Tests used:
A549 = test: Induction of cell death in human A549 cells at 10 uM after 24 to 72 hrs by trypan blue assay; type: functional, cell-based
How it was run: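 A549 cells given 10 µM for 24–72 h. Cell death was scored by trypan blue at each time point.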

T98G [1] = test: Induction of cell death in human T98G cells at 4.2 to 18.4 uM after 24 hrs by trypan blue assay in presence of zVAD-fmk; type: functional, cell-based
A-375 = test: Induction of cell death in human A375 cells at 2.5 to 10 uM after 48 hrs by trypan blue assay; type: functional, cell-based
How it was run: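 A549 or A375 cells treated 48 h with 2.5–10 µM. Cell death was scored by trypan blue exclusion as a function of concentration.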

[2] = target: T1, Ubl carboxyl-terminal hydrolase 18 (Homo sapiens) (UniProt Q9UMW8); test: Inhibition of USP18 (unknown origin) expressed in human A549 cells coexpressing ISG15-GFP assessed as reduction in free GFP at 2.5 to 10 uM after 24 hrs by immunoblot assay; type: cell-based
T1 sequence (whole entry): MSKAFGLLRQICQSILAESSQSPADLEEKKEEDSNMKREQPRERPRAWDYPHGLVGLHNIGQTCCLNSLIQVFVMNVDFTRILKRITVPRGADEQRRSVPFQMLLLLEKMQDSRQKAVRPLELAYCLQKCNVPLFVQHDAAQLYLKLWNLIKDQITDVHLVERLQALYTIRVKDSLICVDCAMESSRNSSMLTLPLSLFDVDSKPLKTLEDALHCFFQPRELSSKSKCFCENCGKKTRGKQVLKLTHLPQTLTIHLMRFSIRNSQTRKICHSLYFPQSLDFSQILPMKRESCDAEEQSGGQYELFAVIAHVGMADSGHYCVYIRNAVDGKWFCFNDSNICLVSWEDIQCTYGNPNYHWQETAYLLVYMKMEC

HT-29 [3] = test: Cytotoxicity against human HT-29 cells after 48 hrs by resazurin assay; type: functional, cell-based; settings: HT-29, 48 h
T98G [4] = test: Induction of necrosis in human T98G cells at 0.6 to 10 uM after 24 hrs by trypan blue assay; type: functional, cell-based
How it was run: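 T98G cells exposed 24 h to the listed concentrations. Cell death was scored as percent of trypan blue-positive cells.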

[5] = target: T2, Ubiquitin carboxyl-terminal hydrolase isozyme L5 (Homo sapiens, UniProt Q9Y5K5); test: Inhibition of GST-tagged UCHL5 (unknown origin) using Ub-AMC as substrate preincubated for 30 mins before substrate addition measured after 60 mins by fluorescence assay
T2 sequence (Q9Y5K5 whole entry): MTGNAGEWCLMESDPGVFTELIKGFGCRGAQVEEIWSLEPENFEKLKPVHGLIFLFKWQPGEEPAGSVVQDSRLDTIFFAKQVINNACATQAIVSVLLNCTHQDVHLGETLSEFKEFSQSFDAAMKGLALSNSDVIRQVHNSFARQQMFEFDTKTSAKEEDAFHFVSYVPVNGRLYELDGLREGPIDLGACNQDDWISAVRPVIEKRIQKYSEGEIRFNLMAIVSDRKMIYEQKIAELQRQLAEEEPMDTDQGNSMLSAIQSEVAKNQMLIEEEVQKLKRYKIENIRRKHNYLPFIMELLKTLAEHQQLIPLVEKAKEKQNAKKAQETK
How it was run: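 Purified isopeptidase activity was measured with ubiquitin-AMC as fluorogenic substrate; IC50 was derived from inhibition.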

HT-29 [6] = test: Induction of cell death in human HT-29 cells at 2.5 to 10 uM after 48 hrs by trypan blue assay; type: functional, cell-based

`O=C1/C(=C/c2ccc([N+](=O)[O-])cc2)CC(O)C/C1=C\c1ccc([N+](=O)[O-])cc1` (stereo not drawn) was tested, and the Activity (A549) was “Active”, the Activity (T98G [1]) was “inactive” and the Activity (A-375) was “Active”. The inhibition [2] was “Active”, the IC50 (HT-29 [3]) was 7.6 µM and the Activity (T98G [4]) was “Active”. For the same compound, the IC50 [5] was 43 µM and the Activity (HT-29 [6]) was “Active”.
